From PubChem BioAssay
S1P4 agonist – human S1P4 receptor agonism; 0.35% of 220,000 active; S1P4-expressing cell line, agonist reporter assay; activation, % at 4.98 µM; AID 1509; O95977; in the data active = activation above about 11%;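 also: 0% = DMSO vehicle and 100% = reference agonist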
Lmaj promast – inhibitors of Leishmania major promastigote growth. inhibition, % at 10 µM. 9% of 200,000 active. AID 1063. Leishmania major promastigotes, resazurin fluorescence viability; in the data active = inhibition above about 50%;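 also: promastigotes grown with compound for 44 hours at 28 °C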
S1P3 antagonist – S1P3 (human) receptor antagonism | Q99500 | CHO S1P3 NFAT-BLA reporter, FRET fluorescence, antagonist mode | 0.27% of 170,000 active | inhibition, % at 4.98 µM;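 active = inhibition above the plate cutoff, the mean inhibition of test wells on that plate plus 3 SD, cut at about 28% in these data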;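 also: cells challenged with S1P at its EC80 of 0.8 µM; blue over green emission ratio from cleaved BLA substrate after 4 h stimulation; 0% = S1P-stimulated wells and 100% = unstimulated DMSO-only wells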
S1P4 antag – human S1P4 receptor antagonism; inhibition, % at 4.98 µM; 0.26% of 220,000 active; S1P4-expressing cells, antagonist mode, reporter read-out; O95977; in the data active = inhibition above about 29%;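 also: 0% = wells stimulated with agonist and 100% = vehicle wells without agonist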
Mdm2 ligase inh – inhibitors of human Mdm2 E3 ubiquitin ligase; Q00987; cell-based MDM2 ubiquitination luciferase reporter, 2 h; 0 = plate control, 100 = twice control, blank-subtracted; signal enhancement, % at 5 µM; 0.11% of 210,000 active;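 active = signal enhancement of 30% or more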;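 also: luminescence tracks abundance of the self-degrading MDM2-luciferase fusion protein; higher signal means inhibition of MDM2 E3 ligase activity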
Target sequence (Q00987 whole entry, looked up, the tested form may be a part): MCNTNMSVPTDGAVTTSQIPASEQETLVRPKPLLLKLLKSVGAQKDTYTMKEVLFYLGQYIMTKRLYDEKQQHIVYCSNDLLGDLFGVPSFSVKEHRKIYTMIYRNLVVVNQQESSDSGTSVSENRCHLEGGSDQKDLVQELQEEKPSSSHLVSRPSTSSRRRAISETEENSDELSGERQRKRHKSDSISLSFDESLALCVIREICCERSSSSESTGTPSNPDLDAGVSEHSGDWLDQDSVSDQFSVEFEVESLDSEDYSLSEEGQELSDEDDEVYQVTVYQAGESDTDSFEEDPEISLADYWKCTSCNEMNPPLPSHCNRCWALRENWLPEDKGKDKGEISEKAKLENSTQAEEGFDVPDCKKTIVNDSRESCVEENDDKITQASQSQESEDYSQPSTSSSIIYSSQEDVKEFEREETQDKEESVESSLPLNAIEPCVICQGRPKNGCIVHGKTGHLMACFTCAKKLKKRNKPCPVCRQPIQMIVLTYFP
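Assay system: mammalian cells stably expressing self-ubiquitinating, self-degrading MDM2 E3–luciferase fusion. Quantity: 2000 cells in each well. Medium: DMEM culture medium. Compound dosing: single-point 5 µM. Timing: cell settling 4 h, compound treatment 2 h, both 37 °C. Technique: luciferase luminescence. Read-out basis: percent signal gain over controls, blank-subtracted. Benchmarks: plate controls and plate blanks.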
* hit, by the source's call; . = not tested or not shown. This excerpt belongs to a sample that is enriched for hits.

SMILES	S1P4 agonist	Lmaj promast	S1P3 antagonist	S1P4 antag	Mdm2 ligase inh
COc1ccccc1-c1c(C)nn2c(N3CCCCCC3)cc(C)nc12	1	79*	4	1	-17
Cn1c(=N)n(CC(=O)c2ccc(Br)s2)c2ccccc21	-1	84*	.	5	6
CCNC(=S)N/N=C/c1cc(C)ccc1C	3	-6	-4	3	-10
COc1cccc(NC(=O)CSc2nc3ccsc3c(=O)n2-c2ccc(C(=O)O)cc2)c1	0	0	-32	-20	-2
OCCN1CCN(c2cc(-c3ccccc3)c3ccccc3n2)CC1	1	69*	-4	-21	1
CC1CCc2c(sc3ncn(N)c(=N)c23)C1 (stereo unspecified)	2	.	4	-3	-9
O=C(NCc1nc2ccccc2[nH]1)C1=C[C@@H](c2csc3ccccc23)C[C@@H](OCc2ccc(CO)cc2)O1	-1	95*	4	-3	.
N#CC1=C(N)OC2=C(C(=O)CCC2)[C@]12C(=O)N(CC(N)=O)c1ccccc12	3	0	.	0	1
CCCn1c(C)cc(C(=O)COC(=O)CN=C2NS(=O)(=O)c3ccccc32)c1C	-1	55*	-2	-14	-5
COc1ccc(C(C#N)N2CCC(c3ccccc3)=N2)cc1OC (stereo unspecified)	2	-6	-4	-15	-12
COc1ccc2c(n1)Sc1nc3ccccc3nc1N2	0	.	11	13	-19
CN(C)C(=O)CSc1nc(SCC(=O)N(C)C)n(-c2ccccc2)n1	2	1	2	6	-26
CC(C(=O)Nc1ccccc1)N(c1cccc(Cl)c1)S(C)(=O)=O (stereo unspecified)	0	-4	0	-2	4
CCCCCOC(=O)c1c(N)n(CCOC)c2nc3ccccc3nc12	2	100*	.	-5	-11
CCOC(=O)C1(Cc2ccccc2C(F)(F)F)CCN(C2CCN(C(C)C)CC2)CC1	0	99*	-7	-2	14
O=S(=O)(c1ccc2c(c1)OCCO2)N1CCN(c2ncnc3sccc23)CC1	4	60*	23	-24	-32
O=C(Nc1cc(Oc2ccc(Cl)cc2)cc([N+](=O)[O-])c1)c1ccco1	2	64*	7	-16	-9
CCc1ccc(CNC(=O)CN2C(=O)COc3ccccc32)cc1	0	0	-5	-6	-21
CCCCC(=O)Nc1nc(C)c(-c2csc(Nc3cc(OC)ccc3OC)n2)s1	-1	73*	.	-5	-7
CCCc1nc(C(C)(C)O)c(C(=O)O)n1Cc1ccc(-c2ccccc2-c2nn[nH]n2)cc1	1	.	-3	6	.
COCCOC(=O)C1=C(N)OC2=C(C(=O)CC(C)(C)C2)C1c1ccncc1 (stereo unspecified)	2	-3	-8	-1	-6
CC(C)N1CCc2c(sc(NC(=O)c3cc(-c4cccs4)nc4ccccc34)c2C(N)=O)C1	0	92*	-11	0	.
Cc1cc(C(=O)N/N=C/C(Cl)=C/c2ccccc2)c(C)o1	1	.	9	0	0
O=C(COc1cc(Cl)c(Cl)cc1Cl)NC(=O)Nc1ccc2c(c1)OCCO2	1	63*	3	-18	2
Cc1nn(-c2ccccc2Cl)c(Cl)c1/C=C(\C#N)C(N)=O	0	46	-9	-9	8
SMILES	S1P4 agonist	Lmaj promast	S1P3 antagonist	S1P4 antag	Mdm2 ligase inh
Cc1ccc(CN2CCN(CCCc3ccccc3)CC2CCO)cc1 (stereo unspecified)	2	87*	5	-3	-24
COc1cccc(-c2nnc3sc(-c4ccccc4)nn23)c1	0	-10	.	-27	.
CN(C)c1nc(OCCNC(=O)COc2ccccc2Cl)nc(N(C)C)n1	3	31	.	-5	-5
O=C(CN1CCOCC1)NCc1ccccc1	0	-3	9	-1	-23
O=C(c1ccc(Cl)cc1)C1CCN(C(=O)NC2CCCCC2)CC1	-3	52*	-15	-29	-18
CCCc1cc(=O)[nH]c(SCC(=O)c2ccc3c(c2)OCCO3)n1	-1	61*	-4	3	-10
CN1C(=C2C(=O)OC(C)(C)OC2=O)Sc2ccccc21	2	99*	15	6	-18
Cc1ccc(-n2c3c(cc(C(=O)NCc4ccco4)c2=O)C(=O)CC(C)(C)C3)cc1	0	51*	1	-6	-16
